Experiments:
Escherichia coli [1] = test: Inhibition of Escherichia coli MetAP at 25 uM after 20 mins by HPLC analysis
How it was run: (§1)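 Endpoint assay. Enzyme (50 nM) was preincubated with 25 μM compound for 20 min at 37 °C in 50 mM Tris pH 7.5, 100 mM NaCl, 100 μM CoCl2, 0.075% BSA. MGMM substrate (400 μM) was then added for 15 min (human MetAP-1) or 20 min (E. coli MetAP). Reactions were stopped with TFA. GMM product was quantified by RP-HPLC, UV 214 nm. Triplicate.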

[2] = molecular target: Methionine aminopeptidase 1 (Homo sapiens) (UniProt P53582); test: Inhibition of human MetAP at 25 uM after 20 mins by HPLC analysis; how it was run: as §1
Escherichia coli [3] = test: Inhibition of wild-type Escherichia coli MurA compound preincubated for 10 mins before substrate addition at 25 uM measured after 15 mins by LC-MS method
Escherichia coli [4] = test: Inhibition of wild-type Escherichia coli MurB compound preincubated for 10 mins before substrate addition at 25 uM measured after 15 mins by LC-MS method
How it was run: (§2)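 E. coli wild-type enzyme (4 nM) was preincubated with 25 μM compound for 10 min at 37 °C. Enzymatically generated nucleotide-sugar substrate (~200 μM) plus ATP (~200 μM), or NADPH 200 μM for MurB, was added for 10 min. Reactions were started with amino-acid cosubstrate (MurC–F) or EP-UNAG (MurB), run 15 min at 37 °C, and quenched with formic acid. Product was measured by negative-ESI LC-MS EIC peak area. MgCl2: MurC 10, MurD/E 2, MurF 5 mM; MurB had 5 mM KCl. All in 50 mM NH4HCO3, 0.07% BSA, 1% DMSO; triplicate.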

Escherichia coli [5] = test: Inhibition of wild-type Escherichia coli MurC compound preincubated for 10 mins before substrate addition at 25 uM measured after 15 mins by LC-MS method; how it was run: as §2
Escherichia coli [6] = test: Inhibition of wild-type Escherichia coli MurD compound preincubated for 10 mins before substrate addition at 25 uM measured after 15 mins by LC-MS method; how it was run: as §2
Escherichia coli [7] = test: Inhibition of wild-type Escherichia coli MurE compound preincubated for 10 mins before substrate addition at 25 uM measured after 15 mins by LC-MS method; how it was run: as §2
Escherichia coli [8] = test: Inhibition of wild-type Escherichia coli MurF compound preincubated for 10 mins before substrate addition at 25 uM measured after 15 mins by LC-MS method; how it was run: as §2
[9] = GSH reactivity of the compound assessed as adducts formation by RP-HPLC analysis
How it was run: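 Fresh aqueous glutathione (10 mM solution) was added to 50 mM Tris-maleate buffer, pH 7.5. The reaction was started with compound from 10 mM DMSO stock (final 250 μM). Mixtures were followed by reversed-phase HPLC on an ODS column with a gradient to 100% B; rate constants are given in l·mol⁻¹·s⁻¹.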

[10] = molecular target: Genome polyprotein (dengue virus type 2) (UniProt P12823); test: Inhibition of Dengue virus serotype 2 NS2B-NS3 protease at 50 uM
[11] = molecular target: Genome polyprotein (West Nile virus) (UniProt P06935); test: Inhibition of West Nile virus NS2B-NS3 protease at 50 uM
Genome polyprotein (West Nile virus), sequence (P06935 whole entry): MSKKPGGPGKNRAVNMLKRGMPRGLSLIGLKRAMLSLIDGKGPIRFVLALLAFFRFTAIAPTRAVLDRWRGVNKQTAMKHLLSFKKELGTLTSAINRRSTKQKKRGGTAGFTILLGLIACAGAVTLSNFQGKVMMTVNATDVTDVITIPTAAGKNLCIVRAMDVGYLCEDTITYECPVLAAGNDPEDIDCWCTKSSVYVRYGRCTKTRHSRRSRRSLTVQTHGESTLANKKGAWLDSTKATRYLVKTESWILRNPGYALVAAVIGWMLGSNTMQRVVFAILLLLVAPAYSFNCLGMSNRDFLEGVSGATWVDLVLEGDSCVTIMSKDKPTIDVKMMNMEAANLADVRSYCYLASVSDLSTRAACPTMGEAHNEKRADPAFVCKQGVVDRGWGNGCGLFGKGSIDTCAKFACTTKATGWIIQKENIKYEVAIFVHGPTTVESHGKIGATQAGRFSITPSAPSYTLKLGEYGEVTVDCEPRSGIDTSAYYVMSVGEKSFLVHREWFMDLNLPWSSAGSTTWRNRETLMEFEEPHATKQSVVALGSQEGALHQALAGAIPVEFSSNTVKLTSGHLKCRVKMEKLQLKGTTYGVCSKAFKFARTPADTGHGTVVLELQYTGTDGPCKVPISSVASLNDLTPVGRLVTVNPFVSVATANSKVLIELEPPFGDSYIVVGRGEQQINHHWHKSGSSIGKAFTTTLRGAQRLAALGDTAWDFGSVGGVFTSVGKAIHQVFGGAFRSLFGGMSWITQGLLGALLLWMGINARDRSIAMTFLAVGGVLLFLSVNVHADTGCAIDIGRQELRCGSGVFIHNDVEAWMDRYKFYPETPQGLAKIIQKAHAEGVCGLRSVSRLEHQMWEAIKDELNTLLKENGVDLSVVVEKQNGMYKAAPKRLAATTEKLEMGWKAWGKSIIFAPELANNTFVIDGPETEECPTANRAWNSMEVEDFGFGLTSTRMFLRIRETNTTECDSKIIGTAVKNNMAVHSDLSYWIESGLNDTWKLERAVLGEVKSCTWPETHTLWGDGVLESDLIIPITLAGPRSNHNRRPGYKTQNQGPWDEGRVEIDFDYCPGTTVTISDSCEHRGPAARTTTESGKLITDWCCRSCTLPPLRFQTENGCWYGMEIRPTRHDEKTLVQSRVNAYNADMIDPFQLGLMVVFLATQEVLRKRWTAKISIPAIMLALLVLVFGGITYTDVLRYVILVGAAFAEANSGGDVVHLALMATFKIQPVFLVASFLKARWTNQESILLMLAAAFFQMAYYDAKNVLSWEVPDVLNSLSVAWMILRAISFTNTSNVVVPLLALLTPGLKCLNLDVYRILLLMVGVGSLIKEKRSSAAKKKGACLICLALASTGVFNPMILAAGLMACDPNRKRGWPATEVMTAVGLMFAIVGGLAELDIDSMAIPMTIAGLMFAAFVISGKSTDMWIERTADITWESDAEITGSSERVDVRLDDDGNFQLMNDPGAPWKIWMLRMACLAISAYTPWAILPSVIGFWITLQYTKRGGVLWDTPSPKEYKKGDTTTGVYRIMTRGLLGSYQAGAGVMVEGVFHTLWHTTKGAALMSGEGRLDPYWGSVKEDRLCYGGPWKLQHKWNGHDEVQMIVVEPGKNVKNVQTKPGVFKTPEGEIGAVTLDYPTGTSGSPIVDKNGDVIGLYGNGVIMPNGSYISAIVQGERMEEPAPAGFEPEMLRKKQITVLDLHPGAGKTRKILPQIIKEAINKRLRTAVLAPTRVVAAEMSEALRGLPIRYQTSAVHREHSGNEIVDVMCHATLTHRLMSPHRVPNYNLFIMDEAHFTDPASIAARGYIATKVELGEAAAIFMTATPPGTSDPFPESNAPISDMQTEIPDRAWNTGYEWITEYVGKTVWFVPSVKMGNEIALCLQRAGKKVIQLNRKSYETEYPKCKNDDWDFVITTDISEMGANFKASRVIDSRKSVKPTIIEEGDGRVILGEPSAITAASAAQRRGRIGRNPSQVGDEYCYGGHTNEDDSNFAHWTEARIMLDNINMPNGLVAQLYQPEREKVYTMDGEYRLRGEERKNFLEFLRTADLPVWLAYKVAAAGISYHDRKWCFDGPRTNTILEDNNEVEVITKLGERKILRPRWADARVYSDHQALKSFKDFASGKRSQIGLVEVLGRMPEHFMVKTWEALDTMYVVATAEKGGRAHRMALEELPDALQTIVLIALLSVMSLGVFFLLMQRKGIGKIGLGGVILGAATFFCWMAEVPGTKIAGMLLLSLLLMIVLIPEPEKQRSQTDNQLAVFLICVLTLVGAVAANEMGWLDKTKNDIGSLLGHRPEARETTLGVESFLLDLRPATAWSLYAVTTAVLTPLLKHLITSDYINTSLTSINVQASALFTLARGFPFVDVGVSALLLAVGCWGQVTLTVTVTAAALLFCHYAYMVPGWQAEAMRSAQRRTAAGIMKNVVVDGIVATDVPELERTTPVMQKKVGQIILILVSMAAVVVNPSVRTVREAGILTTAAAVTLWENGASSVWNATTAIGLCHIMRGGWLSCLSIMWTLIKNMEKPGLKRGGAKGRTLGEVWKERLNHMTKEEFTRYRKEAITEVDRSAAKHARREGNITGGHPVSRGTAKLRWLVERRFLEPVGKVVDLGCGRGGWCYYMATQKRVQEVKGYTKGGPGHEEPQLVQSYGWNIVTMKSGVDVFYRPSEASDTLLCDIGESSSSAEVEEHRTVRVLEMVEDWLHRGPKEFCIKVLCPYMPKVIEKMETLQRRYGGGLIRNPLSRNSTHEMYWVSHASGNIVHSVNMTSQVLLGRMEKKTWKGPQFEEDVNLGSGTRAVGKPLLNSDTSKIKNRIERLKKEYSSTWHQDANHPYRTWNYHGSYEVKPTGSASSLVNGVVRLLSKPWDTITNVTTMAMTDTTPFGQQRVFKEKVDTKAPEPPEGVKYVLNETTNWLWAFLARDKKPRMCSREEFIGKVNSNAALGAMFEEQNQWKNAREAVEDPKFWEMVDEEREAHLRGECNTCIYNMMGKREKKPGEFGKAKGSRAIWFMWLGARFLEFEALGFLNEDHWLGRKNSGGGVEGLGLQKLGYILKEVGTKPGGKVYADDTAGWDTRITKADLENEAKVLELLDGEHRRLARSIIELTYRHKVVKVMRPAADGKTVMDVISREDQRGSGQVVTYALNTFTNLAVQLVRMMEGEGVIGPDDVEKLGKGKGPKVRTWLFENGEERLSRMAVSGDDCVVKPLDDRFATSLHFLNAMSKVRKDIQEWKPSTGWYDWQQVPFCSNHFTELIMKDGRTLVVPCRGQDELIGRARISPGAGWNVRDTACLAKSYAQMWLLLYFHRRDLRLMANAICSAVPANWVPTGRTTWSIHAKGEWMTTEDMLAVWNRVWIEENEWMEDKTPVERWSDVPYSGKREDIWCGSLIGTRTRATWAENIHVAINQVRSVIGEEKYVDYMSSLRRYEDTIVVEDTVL

Prothrombin (Bos taurus) = Prothrombin (Bos taurus) (UniProt P00735); test: Inhibition of Bovine thrombin using Boc-Val-Pro-Arg-AMC as substrate compound preincubated at 25 uM for 15 mins by fluorescence assay
How it was run: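 Bovine thrombin (final 10 nM) was preincubated 15 min with 25 μM compound in 50 mM Tris-HCl pH 7.5, 150 mM NaCl, 0.05% Tween 20. The reaction was started with Boc-Val-Pro-Arg-AMC (50 μM final). Fluorescence (ex 355/em 460 nm) was monitored continuously for 10 min; activity taken as slope (RFU/s). Triplicate.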

Compound | inhibition (Escherichia coli [1]) [%] | inhibition [2] [%] | inhibition (Escherichia coli [3]) [%] | inhibition (Escherichia coli [4]) [%] | inhibition (Escherichia coli [5]) [%] | inhibition (Escherichia coli [6]) [%] | inhibition (Escherichia coli [7]) [%] | inhibition (Escherichia coli [8]) [%] | inhibition [10] [%] | inhibition [11] [%] | inhibition (Prothrombin (Bos taurus)) [%] | Activity [9] [L/mol/s]
N#CCC(=O)NCc1ccccc1 | < 15 | < 15 | < 15 | < 15 | < 15 | < 15 | < 15 | < 15 | < 15 | 18 | < 15 | < 0.1
C=CCNC | < 15 | < 15 | < 15 | < 15 | < 15 | < 15 | < 15 | < 15 | < 15 | < 15 | < 15 | < 0.1
O=C(CCl)NC1CCCC1 | < 15 | < 15 | < 15 | < 15 | < 15 | < 15 | < 15 | < 15 | < 15 | < 15 | < 15 | < 0.1
COc1ccc(NC(=O)n2ccnc2)cc1 | < 15 | < 15 | 17 | < 15 | < 15 | < 15 | < 15 | < 15 | < 15 | < 15 | < 15 | < 0.1
Cc1ccc(NC(=O)n2ccnc2)cc1 | < 15 | < 15 | < 15 | < 15 | < 15 | < 15 | < 15 | < 15 | < 15 | < 15 | < 15 | < 0.1
C=CCNC1CCCC1 | < 15 | < 15 | < 15 | 17 | < 15 | < 15 | < 15 | < 15 | < 15 | < 15 | < 15 | < 0.1
C=CCNCCc1ccccc1 | < 15 | < 15 | < 15 | < 15 | < 15 | < 15 | < 15 | < 15 | < 15 | < 15 | < 15 | < 0.1
O=C(CCl)NCc1ccccc1 | < 15 | < 15 | < 15 | < 15 | < 15 | < 15 | < 15 | < 15 | < 15 | < 15 | < 15 | < 0.1
CNC(=O)C[S+](C)C | < 15 | < 15 | < 15 | < 15 | 14 | < 15 | 20 | < 15 | < 15 | < 15 | < 15 | –
O=C(CCl)Nc1ccc(F)cc1 | < 15 | < 15 | < 15 | < 15 | < 15 | < 15 | < 15 | < 15 | < 15 | < 15 | < 15 | < 0.1

Further lines, with some results ahead:

inhibition (Escherichia coli [1]) [%] | inhibition [2] [%] | inhibition (Escherichia coli [3]) [%] | inhibition (Escherichia coli [4]) [%] | inhibition (Escherichia coli [5]) [%] | inhibition (Escherichia coli [6]) [%] | inhibition (Escherichia coli [7]) [%] | inhibition (Escherichia coli [8]) [%] | inhibition [10] [%] | inhibition [11] [%] | inhibition (Prothrombin (Bos taurus)) [%] | Compound | Activity [9] [L/mol/s]
< 15 | < 15 | < 15 | < 15 | < 15 | < 15 | 15 | < 15 | < 15 | 16 | < 15 | COc1ccc(NC(=O)CC#N)cc1 | < 0.1
< 15 | < 15 | < 15 | < 15 | < 15 | < 15 | < 15 | < 15 | < 15 | < 15 | < 15 | CNC(=O)CC#N | < 0.1
< 15 | < 15 | < 15 | < 15 | < 15 | < 15 | < 15 | < 15 | < 15 | < 15 | < 15 | C[S+](C)CC(=O)NCc1ccccc1 | –
< 15 | < 15 | < 15 | < 15 | < 15 | < 15 | < 15 | < 15 | < 15 | < 15 | < 15 | Cc1ccc(NC(=O)CC#N)cc1 | < 0.1
< 15 | < 15 | < 15 | 20 | < 15 | < 15 | < 15 | < 15 | < 15 | < 15 | < 15 | C=CCNc1ccc(OC)cc1 | < 0.1
< 15 | < 15 | < 15 | < 15 | < 15 | < 15 | < 15 | < 15 | < 15 | < 15 | < 15 | COc1ccc(NC(=O)CCl)cc1 | < 0.1
< 15 | < 15 | < 15 | < 15 | < 15 | < 15 | < 15 | < 15 | < 15 | 22 | < 15 | N#CCC(=O)NCCc1ccccc1 | < 0.1
< 15 | < 15 | < 15 | < 15 | < 15 | < 15 | < 15 | 15 | < 15 | < 15 | < 15 | C=CCNc1ccc(C)cc1 | < 0.1
< 15 | < 15 | < 15 | < 15 | < 15 | < 15 | 15 | < 15 | < 15 | < 15 | < 15 | C[S+](C)CC(=O)Nc1ccc(F)cc1 | –
< 15 | < 15 | < 15 | < 15 | < 15 | < 15 | < 15 | < 15 | < 15 | < 15 | < 15 | O=C(Nc1ccc([N+](=O)[O-])cc1)n1ccnc1 | < 0.1
< 15 | < 15 | < 15 | < 15 | < 15 | < 15 | 17 | < 15 | < 15 | < 15 | < 15 | C[S+](C)CC(=O)NC1CCCC1 | –
< 15 | < 15 | < 15 | < 15 | < 15 | < 15 | < 15 | < 15 | < 15 | < 15 | < 15 | C[S+](C)CC(=O)NCCc1ccccc1 | –

Reference: ChEMBL document CHEMBL3352149, “Promiscuity and selectivity in covalent enzyme inhibition: a systematic study of electrophilic fragments” (J Med Chem, 2014)
